The text below walks through data of ChEMBL document CHEMBL1795266, “Synthesis and evaluation of monoamidoxime derivatives: toward new antileishmanial compounds” (Eur J Med Chem, 2011).

A word on the IC50: it is the concentration that inhibits the measured activity by half.

One series has as its system Leishmania donovani. Nature of the series: Antileishmanial activity against Leishmania donovani MHOM/IN/00/DEVI promastigote after 72 hrs by MTT assay. Format: functional, organism-based. A digest of the protocol:
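Promastigotes were seeded at 10⁶ parasites/mL in medium containing penicillin and streptomycin, with a range of compound concentrations in duplicate (DMSO under 0.5% v/v final). After MTT addition, plates stood 6 h at 27 °C and were spun at 900 G for 10 min. The pellet was dissolved in DMSO and read at 570 nm. IC50 (50% loss of metabolic activity versus control) came from nonlinear dose-response regression.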
A general note: Tetrazolium assays rely on reduction of a dye to a coloured formazan, in cell work by metabolically active cells.

The next series has as its system J774.A1. Briefly: Cytotoxic activity against mouse J774A1 cells after 72 hrs by MTT assay. Format: cell-based. Conditions: J774.A1, 72 h. The method in brief: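 J774A.1 macrophages were grown in medium with 10% FCS, 2 mM L-glutamine, penicillin and streptomycin. Cells were seeded at 5 × 10⁴ cells/mL with a concentration range in duplicate (DMSO under 0.5% v/v final) and held 72 h at 37 °C, 6% CO₂. MTT was added at 0.5 mg/mL in RPMI 1640 for 2 h at 37 °C. Formazan was dissolved in DMSO and read at 570 nm. IC50 came from nonlinear regression, as the mean of three independent experiments.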

Series [1] can be described thus: Selectivity index, ratio of IC50 for mouse J774A1 cells to IC50 for Leishmania donovani MHOM/IN/OO/DEVI promastigote. Format: toxicity, cell-based, J774.A1. Particulars: read-out: Ratio IC50.

Each structure is given as a SMILES string.

Turning to `CC1(Cc2ccccc2)CC(S(=O)(=O)c2ccc(C(F)(F)F)cc2)=C(c2ccc(/C(N)=N/O)cc2)O1` (stereo unspecified), the half-inhibitory concentration (IC50) turned out to be 7.89 µM in the series on Leishmania donovani and 30.5 µM in the series with J774.A1. The selectivity ratio in series [1] worked out at 3.87.

For `CC1(Cc2ccccc2)CC(S(=O)(=O)c2ccc(F)cc2)=C(c2ccc(/C(N)=N/O)cc2)O1` (stereo unspecified), the IC50 was 7.15 µM in the series on Leishmania donovani and 45.5 µM in the series on J774.A1. Further, in series [1], the selectivity ratio worked out at 6.37.

With `CC1(Cc2ccccc2)CC(S(=O)(=O)c2ccc(Cl)cc2)=C(c2ccc(/C(N)=N/O)cc2)O1` (stereo unspecified), the IC50 in the series with Leishmania donovani is 7.4 µM; with J774.A1 it was 27.4 µM. Further, the selectivity ratio in series [1] was 3.71.

As to `CC1(Cc2ccccc2)CC(S(=O)(=O)c2ccc(Br)cc2)=C(c2ccc(/C(N)=N/O)cc2)O1` (stereo unspecified), the IC50 was 5.21 µM in the series on Leishmania donovani and 20.1 µM in the series with J774.A1. Moreover, the selectivity ratio in series [1] was found to be 3.85.

Take `CC1(Cc2ccccc2)CC(S(=O)(=O)c2ccc(I)cc2)=C(c2ccc(/C(N)=N/O)cc2)O1` (stereo unspecified): the figures for the IC50 with Leishmania donovani and with J774.A1 were 6.89 µM and 11.8 µM, respectively. The selectivity ratio in series [1] was found to be 1.72.

For the compound `CC1(Cc2ccccc2)CC(S(=O)(=O)c2ccc([N+](=O)[O-])cc2)=C(c2ccc(/C(N)=N/O)cc2)O1` (stereo unspecified), the figures for the half-inhibitory concentration (IC50) in the series on Leishmania donovani and in the series on J774.A1 were 19.4 µM and 50.6 µM, respectively. Further, the selectivity ratio in series [1] is 2.61.

For `COc1ccc(S(=O)(=O)C2=C(c3ccc(/C(N)=N/O)cc3)OC(C)(Cc3ccccc3)C2)cc1` (stereo unspecified), the concentration for half-maximal inhibition (IC50) in the series with Leishmania donovani is 7.49 µM; in the series on J774.A1 it was 9.03 µM. For the same compound, the selectivity ratio in series [1] was found to be 1.21.

For `CC1(Cc2ccccc2)CC(S(=O)(=O)c2ccc(/C(N)=N\O)cc2)=C(c2ccc(C(F)(F)F)cc2)O1` (stereo unspecified), the IC50 in the series with Leishmania donovani came out at 8.46 µM; with J774.A1 it was 11.9 µM. Besides, the selectivity ratio in series [1] is 1.4.

Turning to `CC1(Cc2ccccc2)CC(S(=O)(=O)c2ccc(/C(N)=N\O)cc2)=C(c2ccc(F)cc2)O1` (stereo unspecified), the IC50 worked out at 30.7 µM with Leishmania donovani and 36.2 µM with J774.A1. For the same compound, the selectivity ratio in series [1] was found to be 1.18.

On to `CC1(Cc2ccccc2)CC(S(=O)(=O)c2ccc(/C(N)=N\O)cc2)=C(c2ccc(Cl)cc2)O1` (stereo unspecified), for which the half-inhibitory concentration (IC50) in the series with Leishmania donovani amounted to 9.87 µM; in the series on J774.A1, 7.05 µM. Besides, the selectivity ratio in series [1] turned out to be 0.71.

As to `CC1(Cc2ccccc2)CC(S(=O)(=O)c2ccc(/C(N)=N\O)cc2)=C(c2ccc(Br)cc2)O1` (stereo unspecified), the IC50 with Leishmania donovani is 8.95 µM; in the series with J774.A1, 9.78 µM. For the same compound, the selectivity ratio in series [1] came to 1.09.

`CC1(Cc2ccccc2)CC(S(=O)(=O)c2ccc(/C(N)=N\O)cc2)=C(c2ccc(I)cc2)O1` (stereo unspecified): the IC50 in the series on Leishmania donovani was 6.63 µM; in the series on J774.A1, 8.08 µM. Moreover, the selectivity ratio in series [1] came out at 1.22.

As for `CC1(Cc2ccccc2)CC(S(=O)(=O)c2ccc(/C(N)=N\O)cc2)=C(c2ccc([N+](=O)[O-])cc2)O1` (stereo unspecified), the IC50 is 18.8 µM with Leishmania donovani and 18.5 µM with J774.A1. For the same compound, the selectivity ratio in series [1] was found to be 0.98.

Turning to `C[C@@H]1[C@H](O)[C@@H](C)/C=C/C=C/C=C/C=C/C=C/C=C/C=C/[C@H](O[C@@H]2O[C@H](C)[C@@H](O)[C@H](N)[C@@H]2O)C[C@@H]2O[C@](O)(C[C@@H](O)C[C@@H](O)[C@H](O)CC[C@@H](O)C[C@@H](O)CC(=O)O[C@H]1C)C[C@H](O)[C@H]2C(=O)O` [AMPHOTERICIN B], the IC50 worked out at 0.77 µM in the series with Leishmania donovani and 3.14 µM in the series with J774.A1. For the same compound, the selectivity ratio in series [1] was 4.08.

`COc1cccc2c1C(=O)c1c(O)c3c(c(O)c1C2=O)C[C@@](O)(C(=O)CO)C[C@@H]3O[C@H]1C[C@H](N)[C@H](O)[C@H](C)O1` [DOXORUBICIN] had an IC50 in the series with J774.A1 of 0.02 µM.

For the compound `N=C(N)c1ccc(OCCCCCOc2ccc(C(=N)N)cc2)cc1` [PENTAMIDINE], the concentration for half-maximal inhibition (IC50) was 6.29 µM in the series on Leishmania donovani and 1.03 µM with J774.A1. In series [1], the selectivity ratio was found to be 0.16.
